High-throughput results from PubChem.
NR2E3 ag-1: activates human photoreceptor nuclear receptor NR2E3 | 320,000 tested, 0.12% active | AID 2300 | GST-NR2E3/biotin-RetCOR TR-FRET, 1536-well | inhibition of corepressor binding, % at 4.78 µM | Q9Y5X4;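 active means percent inhibition above the cutoff of mean plus 3 SD of all tested compounds, set per screening campaign, cut at about 20% in these data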
Target sequence (Q9Y5X4 whole entry, looked up): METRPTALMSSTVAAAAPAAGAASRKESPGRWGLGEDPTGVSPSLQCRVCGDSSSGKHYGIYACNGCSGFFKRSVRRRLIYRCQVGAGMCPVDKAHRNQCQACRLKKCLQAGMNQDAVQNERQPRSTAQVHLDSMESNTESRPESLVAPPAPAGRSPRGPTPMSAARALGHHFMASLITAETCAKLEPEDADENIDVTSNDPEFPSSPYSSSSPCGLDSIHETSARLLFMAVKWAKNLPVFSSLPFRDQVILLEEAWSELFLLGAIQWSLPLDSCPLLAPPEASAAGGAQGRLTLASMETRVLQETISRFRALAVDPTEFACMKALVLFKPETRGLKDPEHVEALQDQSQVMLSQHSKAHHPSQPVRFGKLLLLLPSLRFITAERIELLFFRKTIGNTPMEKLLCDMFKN
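Material: NR2E3–RetCOR corepressor complex / Amount: 1.35 nM GST-NR2E3 / Medium: Tris pH 7.5 / Compound: single nominal compound dose of 4.8 µM / Incubation: 5 h at 4 °C / Technique: TR-FRET, Eu(K)-anti-GST donor, streptavidin-D2 acceptor, ex 340, em 617/671 nm / Read-out basis: percent loss of FRET ratio relative to control wells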
EBV LMP1 NFkB: Epstein-Barr LMP1 NF-kappaB reporter inhibition | inhibition, % at 12.5 µM | 350,000 tested, 0.69% active | LMP1-induced NF-kappaB luciferase reporter cells, luminescence; in the data active means inhibition above about 41%
HIF activator: HIF pathway transcriptional activation; U2OS HRE-luciferase reporter, luminescence; normalized: DMSO 0%, desferrioxamine 100%; 300,000 tested, 0.32% active; AID 1910; activation, % at 7.5 µM (by protocol);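 active means mean activation of at least 10% of the iron chelator positive control signal, with at least half of replicates also reaching 10%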
NR2E3 ag-2: agonists of human NR2E3 nuclear receptor; Q9Y5X4; CHO-S Gal4-NCOR/VP16-NR2E3 two-hybrid, luciferase; inhibition of corepressor binding, % at 3.98 µM; 360,000 tested, 0.35% active; AID 602229;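 active means inhibition above the mean of all tested compounds plus 3 SD, cut at about 70% in these data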;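 further: higher means lower luciferase signal from less NR2E3 corepressor binding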
TROY NFkB inh: blocks TROY-dependent signaling in reporter cells; Q293 LMP1-TROYcd NF-kB luciferase reporter, 4 h; inhibition, % at 10 µM; 360,000 tested, 0.98% active; AID 1347056;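 active means compounds whose plate-normalised and pattern-corrected inhibition of the luciferase reporter signal at the single screening dose is 50% or more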
Each line names hits and unclear results; the compound was inactive in the other large screens; ! = not confirmed by another sample. An excerpt weighted towards active compounds, which were near 2% of everything screened.

COc1ccccc1-c1cccc([C@@H]2C[C@H]3[C@@H](CN2)CON3C)c1	none (no result: NR2E3 ag-1, HIF activator)
ClC1=CN(C2=NCCC2)CC1	none (no result: NR2E3 ag-1, EBV LMP1 NFkB, HIF activator)
O=[N+]([O-])c1nn(-c2ccc3c(c2)OCCO3)n(O)c1=Nc1ccc(Cl)cc1	EBV LMP1 NFkB 57.6, NR2E3 ag-2 86.0, TROY NFkB inh 87.9
N#CC1=C(N)N2C(=C(C#N)C1c1cccc(Br)c1)Nc1ccccc12 (configuration not stated)	EBV LMP1 NFkB 52, TROY NFkB inh 73
NC(=O)c1cnn(Cc2ccc(Cl)cc2)c1N	none
O=C1C=C(c2cccc(CO)c2)C[C@@H](c2ccc(Cl)cc2)C1	none (no result: HIF activator)
O=C1Nc2cc(C(=O)NCCCN3CCCC3)ccc2S/C1=C/c1ccccc1F	none
Cc1cc(C)c(CSc2ncc(-c3ccc([N+](=O)[O-])cc3)[nH]2)c(C)c1	TROY NFkB inh 56.5
O=C(Nc1ccccc1OC(F)F)c1ccc(S(=O)(=O)N2CCOCC2)cc1	none
COc1ccccc1CN1CC(C(=O)N2CCC(C(=O)c3ccccc3)CC2)CCC1=O (configuration not stated)	none
N#Cc1ccccc1NC(=O)COC(=O)c1ccc2c(c1)OCCO2	none
COc1ccc(NC(=O)COC(=O)CN2C(=O)C3CC=CCC3C2=O)c([N+](=O)[O-])c1 (configuration not stated)	none (no result: NR2E3 ag-1, HIF activator)
COc1cccc(NC(=O)CN2C(=O)COc3ccc(S(=O)(=O)N4CCC(C)CC4)cc32)c1	none
Cc1cc(/C=N/NC(=O)c2cccs2)c(C)n1-c1ccccc1	TROY NFkB inh 63.3
N#C/C(=C\c1cc2ccccc2nc1N1CCOCC1)C(=O)Nc1ccc(N2CCOCC2)cc1	TROY NFkB inh 57.7
N#CC1=C(N)N2C(=C(C#N)C1c1ccc(Br)cc1)Nc1ccccc12 (configuration not stated)	none (no result: EBV LMP1 NFkB, NR2E3 ag-2, TROY NFkB inh)
CC(=O)c1ccccc1NC(=O)COC(=O)c1cc2ccccc2[nH]1	none (no result: HIF activator)
Cn1nc(C(=O)NCc2ccc(F)cc2)cc1C(=O)NCc1ccc(F)cc1	none (no result: NR2E3 ag-1, HIF activator)
O=C(Nc1ccccc1)C1=C[C@@H](c2csc3ccccc23)C[C@@H](OCc2ccc(CO)cc2)O1	TROY NFkB inh 76
CCOC(=O)c1cn[nH]c1NC(=S)Nc1ccc(Cl)cc1	TROY NFkB inh 61 (no result: EBV LMP1 NFkB)
O=C(C1CCCCC1)N1CCN(c2ncccn2)CC1	EBV LMP1 NFkB 48.2
O=C(NNc1c(F)c(F)cc(F)c1F)c1ccco1	none (no result: NR2E3 ag-1, HIF activator)
Cn1nc(C(=O)NC2CCCCCC2)ccc1=O	none
CC(=O)Nc1c(Br)cc2c(c1Br)C(=O)c1ccccc1-2	none (no result: NR2E3 ag-1, HIF activator)
CC(C)C[C@H]1CN(CCCC[C@H]2CNC(=O)C(=O)N2CCC2CCCCC2)C(=O)C(=O)N1CCc1ccccc1	none (no result: NR2E3 ag-1, EBV LMP1 NFkB, HIF activator)
CC(=O)NC(c1ccco1)c1cc(F)c2cccnc2c1O (configuration not stated)	none (no result: HIF activator)
Cc1nn(-c2ccccc2)c(Cl)c1/C=C1\SC(=S)NC1=O	TROY NFkB inh 51.3
CCN1CCN(Cc2ccc(NC(=O)c3ccc(C)c(NC(=O)C(=O)c4c[nH]c5ccccc45)c3)cc2C(F)(F)F)CC1	EBV LMP1 NFkB 43.5!
CC(=O)c1ccc(N2CCN(S(=O)(=O)c3cn(C)c(C)n3)CC2)cc1	none
Nc1ccc(CCNc2ncnc3c2ncn3[C@@H]2O[C@H](CO)[C@@H](O)[C@H]2O)cc1	EBV LMP1 NFkB 84
Cc1cccc(NC(=O)COC(=O)[C@@H]2CCCN2C(=O)c2cccs2)c1	none (no result: NR2E3 ag-1, HIF activator)
CCOc1ccc(NC(=O)CC2C(=O)Nc3ccccc3N2C(=O)c2ccccc2)cc1 (configuration not stated)	HIF activator 26
CCOC(=O)CN(C(=O)CSc1nnc2c(n1)[nH]c1ccc(OC)cc12)c1ccc(F)cc1	TROY NFkB inh 74.5
CCOC(=O)c1sc(N(Cc2ccccc2)C(=O)COC(=O)c2ccccc2O)nc1C	none
S=C1NCc2cncnc2N1	none (no result: NR2E3 ag-1, EBV LMP1 NFkB, HIF activator)
COc1ccc(OC)c2c1sc(=NC(=O)C1CCCCC1)n2C	none
CCN1CCN(C(=O)CN2C(=O)c3ccccc3S2(=O)=O)CC1	TROY NFkB inh 62
COc1ccc(C(=O)Nc2nnc(SCC(=O)NC3CC3)s2)cc1	EBV LMP1 NFkB 44.6
CC(=O)N(C)/C=C1\Sc2ccccc2C1=O	none
CC(C)(C)C(=O)Nc1ccc(/C=C/C(=O)c2ccco2)cc1	TROY NFkB inh 71.7
O=C(CSc1nncs1)Nc1nnc(-c2ccccc2)o1	none
FC(F)(F)c1nc2ccccc2n2c(-c3ccc(Cl)cc3)nnc12	EBV LMP1 NFkB 53
CCOC(=O)[C@H]1[C@H]2COc3ccc(OC)cc3[C@@H]2N2C(=O)CN(C)C(=O)[C@@]12C	EBV LMP1 NFkB 47 (no result: HIF activator)
Cc1nc2ccccc2c(=O)n1/N=C/c1ccc(O)cc1O	none
c1ccc2c(c1)oc1c(Nc3ccc(CN4CCOCC4)cc3)ncnc12	TROY NFkB inh 51.9
COc1cc(C(c2sc3nc(C)nn3c2O)N2CCc3ccccc3C2)cc(OC)c1OC (configuration not stated)	EBV LMP1 NFkB 85.8
O=C(Nc1cnn(C23CC4CC(CC(C4)C2)C3)c1)c1cnn2c(C(F)(F)F)cc(-c3ccco3)nc12	TROY NFkB inh 81 (no result: HIF activator)
c1ccc(CNc2nc(NCc3cccs3)nc3ccsc23)cc1	TROY NFkB inh 61 (no result: NR2E3 ag-1, EBV LMP1 NFkB, HIF activator)
CN1/C(=C\C(=O)c2cccnc2)C(C)(C)c2ccccc21	none
O=C(Nc1ccc([N+](=O)[O-])cc1Cl)c1cc(Cl)ccc1O	EBV LMP1 NFkB 79.9, TROY NFkB inh 61.5 (no result: HIF activator)
O=C(CCCOC(=O)c1ccc(O)cc1O)c1ccc(Br)cc1	none (no result: NR2E3 ag-1, HIF activator)
Cc1cc(C(=O)N/N=C2\CC(=O)CC(C)(C)C2)c(C)n1-c1ccccc1	TROY NFkB inh 53
COc1ccccc1N1CCN(S(=O)(=O)CCNC(=O)C2CC(=O)N(c3ccccc3)C2)CC1 (configuration not stated)	none
CCCc1nc2ccccc2c(=O)n1/N=C/c1ccccc1O	HIF activator 13
COc1ccc(C=O)c(-c2c(-c3ccccc3OC)sc3ccccc23)c1	none (no result: NR2E3 ag-1, EBV LMP1 NFkB, HIF activator)
COc1ccc(C(c2sc3nc(C)nn3c2O)N2CCC(C(N)=O)CC2)cc1OC (configuration not stated)	EBV LMP1 NFkB 71.8
CCOc1ccc(C(=O)O[C@H]2[C@H](Cc3ccccc3)NS(=O)(=O)[C@H]3C[C@@H]4C=C[C@]23O4)cc1	none (no result: HIF activator)
CC(C)c1ccc(-c2nnn(CCC(=O)O)n2)cc1	EBV LMP1 NFkB 44.9
Cc1ccc(NC(=O)CNc2ccccc2N2CCCC2=O)cc1S(=O)(=O)N1CCCCC1	none (no result: HIF activator)
Cc1ccc(C(=O)C[n+]2cccc3ccccc32)cc1	TROY NFkB inh 50
O=C(c1cc(COc2ccc(-n3cncn3)cc2)on1)N1CCCC1	none
O=C(O)Cc1sc(Nc2ccc(Cl)cc2)nc1-c1cccs1	EBV LMP1 NFkB 50.5 (no result: NR2E3 ag-1, NR2E3 ag-2, TROY NFkB inh)
